One assay has as its system K562. Briefly: Growth inhibition of human K562 cells after 48 hrs by SRB assay. The class given is functional. The note with it: K562, 48 h. In short, it runs like this: (§1)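 NCI 60-cell-line screen. Cells grown in RPMI1640 with 5% fetal calf serum and 2 mM L-glutamine, with inoculum density set by cell line. Preincubated 24 h, then given compound in DMSO at 10^-4 to 10^-8 M (five 10-fold steps) for 48 h continuous exposure. Growth measured by SRB protein assay. GI50, TGI and LC50 reported as –log molar.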

Another assay relates to MOLT-4. Kind of assay: Growth inhibition of human MOLT4 cells after 48 hrs by SRB assay. The note with it: MOLT-4, 48 h. The class given is functional. In short, it runs like this: as §1
On the technique in general: Sulforhodamine B stains cellular protein and so reports cell mass.

The test system of another assay is NCI-H522. Briefly: Growth inhibition of human NCI-H522 cells after 48 hrs by SRB assay. It is filed as functional. Particulars: NCI-H522, 48 h. The gist of the method: as §1
Another assay has as its system COLO 205. Briefly: Growth inhibition of human COLO205 cells after 48 hrs by SRB assay. It is filed as functional. Particulars: COLO 205, 48 h. In short, it runs like this: as §1
The subject of the next assay is HCT-116. Kind of assay: Growth inhibition of human HCT116 cells after 48 hrs by SRB assay. It is filed as functional. The note with it: HCT-116, 48 h. The gist of the method:
as §1

The test system of the next assay is HT-29. Kind of assay: Growth inhibition of human HT-29 cells after 48 hrs by SRB assay. The class given is functional. Particulars: HT-29, 48 h. In short, it runs like this:
as §1

In the next assay the test system is KM12. Briefly: Growth inhibition of human KM12 cells after 48 hrs by SRB assay. The class given is functional. Particulars: KM12, 48 h. In short, it runs like this: as §1
A further assay deals with SW-620. Kind of assay: Growth inhibition of human SW620 cells after 48 hrs by SRB assay. The note with it: SW-620, 48 h. It is filed as functional. The gist of the method:
as §1

The subject of a further assay is SF-268. Kind of assay: Growth inhibition of human SF268 cells after 48 hrs by SRB assay. Particulars: SF-268, 48 h. It is filed as functional. The gist of the method:
as §1

The next assay relates to MDA-MB-435. Briefly: Growth inhibition of human MDA-MB-435 cells after 48 hrs by SRB assay. The note with it: MDA-MB-435, 48 h. The class given is functional. The gist of the method: as §1
The subject of another assay is A498. Briefly: Growth inhibition of human A498 cells after 48 hrs by SRB assay. The note with it: A498, 48 h. The class given is functional. The gist of the method: as §1
The subject of a further assay is T47D. Kind of assay: Growth inhibition of human T47D cells after 48 hrs by SRB assay. The note with it: read-out: pTGI (converted). It is filed as functional. The gist of the method: as §1
The nature of assay [1]: Inhibition of tubulin polymerization. In short, it runs like this: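 Tubulin (3 mg/mL HTS) in G-PEM buffer plus 5% glycerol, prepared at 4 °C, incubated at 37 °C with or without compound. Polymerization followed by A340 over 60 min. Polymer taken as the AUC, with untreated control AUC set to 100%. IC50 derived by non-linear regression.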
The next assay relates to NCI-H460. Kind of assay: Cytotoxicity against human NCI-H460 cells after 72 hrs by SRB assay. The class given is functional, cell-based. The note with it: NCI-H460, 72 h. In short, it runs like this:
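NCI-H460 (ATCC) cells seeded in 96-well plates in growth medium. Scalar drug concentrations added 24 h after plating, then 72 h exposure. Surviving cells stained with sulforhodamine B, OD read at 570 nm. IC50 (50% growth inhibition) fitted from dose–response curves. Mean ± SE of at least three independent experiments.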

Each structure is given as a SMILES string.

What is called GI50 is the concentration that inhibits growth by half. A high value points to less potent growth inhibition. One may read the IC50 as the concentration that inhibits the measured activity by half.

Take `CCN(CC)c1ccc(C2CC(c3cc(OC)c(OC)c(OC)c3)=NN2)cc1` (centres undefined): the 50% growth inhibitory concentration (GI50) in the assay with K562 is 398 nM; in the assay on MOLT-4 it was 1260 nM; in the assay with NCI-H522, 251 nM; in the assay on COLO 205 it was 398 nM; with HCT-116, 251 nM; in the assay with HT-29, 316 nM. For the same compound, the GI50 in the assay with KM12 was 398 nM; with SW-620, 398 nM; in the assay on SF-268, 794 nM; in the assay with MDA-MB-435 it was 158 nM; in the assay on A498, 398 nM. Besides, the TGI in the assay with K562 (read-out: pTGI (converted)) is 12600 nM; in the assay on MOLT-4 (read-out: pTGI (converted)) it was 5010 nM; with NCI-H522 (read-out: pTGI (converted)) it was 2000 nM; with COLO 205 (read-out: pTGI (converted)), 1580 nM; in the assay with HCT-116 (read-out: pTGI (converted)), 1000 nM; in the assay with HT-29 (read-out: pTGI (converted)) it was over 100000 nM. Besides, the TGI was over 100000 nM with KM12 (read-out: pTGI (converted)); over 100000 nM in the assay with SW-620 (read-out: pTGI (converted)); 316 nM with MDA-MB-435 (read-out: pTGI (converted)); 794 nM in the assay with A498 (read-out: pTGI (converted)); over 100000 nM in the assay with T47D. For the same compound, the results for the IC50 (in assay [1]; with NCI-H460) were over 10000 nM and 300 nM, respectively.

The values are drawn from ChEMBL document CHEMBL1221342, “Synthesis and in vitro antitumor activity of new 4,5-dihydropyrazole derivatives” (Bioorg Med Chem, 2010).
